The values that follow come from ChEMBL document CHEMBL1132974 (J Med Chem, 2000).

For test [1], the target named is Histamine H1 receptor (Cavia porcellus) (UniProt P31389). The test can be described thus: Negative logarithm of receptor dissociation constant Kp was reported. Type of test: functional. In a few lines:
(§1)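 Guinea-pig ileum (0.1 µM atropine, 37 °C Tyrode's). […] Where several partial-agonist concentrations were used, the overall value comes from a Kaumann-Marano plot with slope constrained to unity.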

For test [2] the target is unchanged. Kind of test: Intrinsic activity was reported at a concentration of 10 uM. Type of test: functional.
Test [3] shares this target. The test can be described thus: Intrinsic activity was reported in endothelium-denuded guinea pig(pre contracted with PGF-2 alpha) at a concentration of 10 uM. The test is classed as functional. In a few lines: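 Endothelium-denuded guinea-pig aortic rings, set up as in the contraction assay, challenged twice with PGF2α (10 µM). Rings were precontracted with a threshold PGF2α level (usually 0.4–1.5 µM, 10–20% of the 10 µM response).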

Test [4] has the same target. The test can be described thus: Intrinsic activity was reported in guinea pig ileal whole segment. The test is classed as functional.
Test [5] shares this target. The test can be described thus: Relative potency was recorded in endothelium-denuded guinea pig; value ranges from 5.68 to 5.93. Type of test: functional. In outline:
(§2)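 Guinea-pig thoracic aortic rings (2–4 mm), endothelium rubbed off, isometric (10 mN), modified Krebs-Henseleit (1.80 mM Ca2+), 37 °C. Cimetidine, corticosterone and cocaine (30 µM each), prazosin and yohimbine (0.3 µM each) and propranolol (0.1 µM) were present. […] The pEC50 shift was corrected using untreated control preparations.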

Test [6] addresses Histamine H1 receptor (Rattus norvegicus) (UniProt P31390). Kind of test: The compound was evaluated for intrinsic activity i.e. maximum histamine controls relative to contraction evoked by 10 uM PGF2-alpha in relaxed rat aortic rings. The test is classed as functional, tissue-based. The following applies: Aorta.
Target sequence in this assay (P31390 whole entry): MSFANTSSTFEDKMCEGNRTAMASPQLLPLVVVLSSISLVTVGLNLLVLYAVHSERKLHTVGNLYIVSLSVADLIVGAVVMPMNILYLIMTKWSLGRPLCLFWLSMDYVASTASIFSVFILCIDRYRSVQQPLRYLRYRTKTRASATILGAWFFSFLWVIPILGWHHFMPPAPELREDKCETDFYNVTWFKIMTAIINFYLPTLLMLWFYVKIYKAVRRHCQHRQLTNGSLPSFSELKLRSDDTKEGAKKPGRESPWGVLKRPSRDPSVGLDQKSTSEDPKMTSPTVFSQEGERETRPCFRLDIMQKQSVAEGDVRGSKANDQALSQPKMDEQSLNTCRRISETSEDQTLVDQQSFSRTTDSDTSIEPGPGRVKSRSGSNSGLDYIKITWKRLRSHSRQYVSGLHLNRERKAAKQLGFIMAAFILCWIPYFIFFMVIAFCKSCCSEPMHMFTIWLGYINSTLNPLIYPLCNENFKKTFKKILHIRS
Test [7] shares this target. The test can be described thus: Relative potency was recorded in relaxed rat aortic rings; value ranges from […] to […]. Type of test: functional, tissue-based. The following applies: Aorta.
Target sequence in this assay (P31390 whole entry): as above
The target of test [8] is Histamine H1 receptor (Cavia porcellus) (UniProt P31389). Kind of test: pA2 was recorded in endothelium-denuded guinea pig(pre contracted with PGF-2 alpha).value ranges from 5.66 to 6.19.
Sequence of Histamine H1 receptor (Cavia porcellus) (P31389 whole entry): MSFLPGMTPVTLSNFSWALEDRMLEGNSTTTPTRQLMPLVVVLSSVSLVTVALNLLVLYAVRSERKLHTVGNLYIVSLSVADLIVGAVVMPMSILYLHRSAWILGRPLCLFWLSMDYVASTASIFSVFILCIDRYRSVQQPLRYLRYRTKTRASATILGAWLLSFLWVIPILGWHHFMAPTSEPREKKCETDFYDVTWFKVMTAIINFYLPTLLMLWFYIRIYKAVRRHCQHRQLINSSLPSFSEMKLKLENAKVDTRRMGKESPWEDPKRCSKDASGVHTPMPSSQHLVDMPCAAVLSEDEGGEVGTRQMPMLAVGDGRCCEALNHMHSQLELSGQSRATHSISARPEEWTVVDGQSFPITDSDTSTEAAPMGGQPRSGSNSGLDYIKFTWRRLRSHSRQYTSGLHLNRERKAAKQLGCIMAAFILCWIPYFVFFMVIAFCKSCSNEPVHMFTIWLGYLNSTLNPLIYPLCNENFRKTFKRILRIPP
In test [9] the target is Serotonin 3 (5-HT3) receptor. Kind of test: Compound was evaluated for its antagonist affinity towards 5-hydroxytryptamine 3 receptor of guinea pig. The test is classed as functional, Cavia porcellus. In outline: (§3)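 Functional antagonism assays in guinea-pig tissues, each run with 1 µM mepyramine present: M3 (whole ileum), β1 (right atrium), 5-HT1B (iliac artery), 5-HT3 (quiescent ileal longitudinal muscle with myenteric plexus). Results are given as apparent pA2, or pD'2 when only curve depression occurred.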

The species named for test [10] is Cavia porcellus. The test can be described thus: Mepyramine concentration required to antagonise histaprodifens compound induced effects in guinea pig or rat assays. The test is classed as functional, organism-based.
The target of test [11] is Histamine H1 receptor (Cavia porcellus) (UniProt P31389). Kind of test: concentration of mepyramine was determined. Type of test: functional.
The target in test [12] is Histamine H1 receptor (Rattus norvegicus) (UniProt P31390). The test can be described thus: The compound was evaluated for intrinsic activity in relaxed rat aortic rings with intact endothelium, submaximally precontracted with 15.8 nM U-46,619. The test is classed as functional, tissue-based. More on the design: unit not given here. Particulars: Aorta.
Target sequence in this assay (P31390 whole entry): as the sequence (P31390 whole entry) above
The target of test [13] is Histamine H1 receptor (Cavia porcellus) (UniProt P31389). Kind of test: Negative logarithm of receptor dissociation constant Kp was reported in guinea pig ileum whole segment. Type of test: functional, tissue-based. In outline:
as §1

Test [14] addresses T1, Alpha-1D adrenergic receptor (Rattus norvegicus, UniProt P23944).
T1 sequence (P23944 whole entry): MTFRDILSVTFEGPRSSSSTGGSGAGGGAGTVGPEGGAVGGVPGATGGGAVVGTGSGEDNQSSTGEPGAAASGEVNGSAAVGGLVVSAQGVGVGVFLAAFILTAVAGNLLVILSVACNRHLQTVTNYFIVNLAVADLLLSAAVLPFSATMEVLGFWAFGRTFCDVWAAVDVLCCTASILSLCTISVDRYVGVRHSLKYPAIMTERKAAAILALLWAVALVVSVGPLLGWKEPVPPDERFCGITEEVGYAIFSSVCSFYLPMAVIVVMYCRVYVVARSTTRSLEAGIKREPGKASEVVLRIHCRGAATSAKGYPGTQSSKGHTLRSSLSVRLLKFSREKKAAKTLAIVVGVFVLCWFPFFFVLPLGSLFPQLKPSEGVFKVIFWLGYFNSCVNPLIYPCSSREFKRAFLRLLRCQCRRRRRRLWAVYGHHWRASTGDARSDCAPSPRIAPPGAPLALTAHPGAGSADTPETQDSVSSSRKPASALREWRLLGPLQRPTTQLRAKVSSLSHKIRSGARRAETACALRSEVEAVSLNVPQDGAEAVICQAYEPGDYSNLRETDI
Kind of test: Compound was evaluated for its antagonist affinity towards Alpha-1D adrenergic receptor of rat. The test is classed as functional. The following applies: read-out: pA2 (converted). In a few lines: (§4)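 Functional antagonism in rat tissues: α1D (thoracic aorta), 5-HT2A (tail artery), 5-HT4 (oesophageal tunica muscularis mucosae). Results are given as apparent pA2 from single-concentration rightward shifts, or pD'2 when only curve depression occurred.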

The target in test [15] is Beta-1 adrenergic receptor (Cavia porcellus, UniProt B0FL73). Kind of test: Compound was evaluated for its antagonist affinity towards Beta-1 adrenergic receptor of guinea pig. The test is classed as functional. The following applies: read-out: pA2 (converted). In outline:
as §3

Test [16] has as its target T2, Histamine H1 receptor (Rattus norvegicus, UniProt P31390). Kind of test: Effective concentration for agonism activity in relaxed rat aortic rings with intact endothelium, submaximally precontracted with 15.8 nM U-46,619. The test is classed as functional, tissue-based, Aorta.
Another test has as its target Histamine H3 receptor (Cavia porcellus, UniProt Q9JI35). Kind of test: Compound was evaluated for its antagonist affinity towards Histamine H3 receptor of guinea pig. Type of test: functional. The following applies: read-out: pA2 (converted). In outline:
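Electrically stimulated guinea-pig ileal longitudinal muscle with myenteric plexus, isometric (7.5 mN). Cumulative (R)-α-methylhistamine curves were run with and without test compound (20 min), with 1 µM mepyramine present. Values were apparent pA2, or pD'2 where curves were depressed.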

For test [17], the target named is T3, Histamine H1 receptor (Cavia porcellus, UniProt P31389). The test can be described thus: Compound was evaluated for mepyramine antagonism effects in guinea pig aorta (contraction) at a mepyramine concentration of 100 nM. The test is classed as functional, tissue-based. Particulars: read-out: pA2 (converted). In outline: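 Guinea-pig aortic rings with endothelium damaged, isometric (10 mN), 37 °C Krebs-Henseleit. Agonist curves were run with mepyramine (100 nM, about 60 min) after threshold PGF2α precontraction. Apparent pA2 = −log c + log(r−1).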
T3 sequence (P31389 whole entry): as the sequence (P31389 whole entry) above

Test [18] concerns the target T3, Histamine H1 receptor. The test can be described thus: Antagonism of guinea pig ileum contraction at 100 nM mepyramine. The test is classed as functional, tissue-based. The following applies: read-out: pA2 (converted). In a few lines: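 Guinea-pig whole ileal segments (2.0–2.5 cm), isotonic, preload 0.5 g, Tyrode's at 37 °C, 95% O2/5% CO2, with 0.1 µM atropine throughout. […] Apparent pA2 = −log c + log(r−1); full pA2 from Schild plot, slope fixed at 1.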

Another test deals with Histamine H2 receptor (Cavia porcellus, UniProt P47747). The test can be described thus: Compound was evaluated for its antagonist affinity towards Histamine H2 receptor of guinea pig. Type of test: functional. Particulars: read-out: pA2 (converted).
Sequence of Histamine H2 receptor (P47747 whole entry): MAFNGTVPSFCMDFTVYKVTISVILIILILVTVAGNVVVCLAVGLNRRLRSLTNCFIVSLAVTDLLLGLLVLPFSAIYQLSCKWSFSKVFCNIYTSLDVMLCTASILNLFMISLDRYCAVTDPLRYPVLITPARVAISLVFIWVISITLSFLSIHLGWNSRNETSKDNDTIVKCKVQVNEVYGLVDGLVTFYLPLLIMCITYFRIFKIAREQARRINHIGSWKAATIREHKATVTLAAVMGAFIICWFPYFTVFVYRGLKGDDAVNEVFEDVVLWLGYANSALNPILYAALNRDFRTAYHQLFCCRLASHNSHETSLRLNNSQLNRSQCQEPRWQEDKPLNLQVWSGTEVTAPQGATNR
Test [19] deals with T3, Histamine H1 receptor. Kind of test: (§5) Effective concentration for agonism activity in Endothelium-Denuded guinea pig aortic segment. The test is classed as functional, tissue-based, Aorta. In outline:
as §2

In test [20] the target is T3, Histamine H1 receptor. Kind of test: (§6) Effective concentration for agonism activity in endothelium-denuded guinea pig aortic segment. The test is classed as functional, tissue-based, Aorta. In a few lines: as §2
The target in test [21] is T3, Histamine H1 receptor. Kind of test: Effective concentration for agonist activity in guinea pig ileum whole segment. Type of test: functional, tissue-based.
Test [22] has as its target Muscarinic acetylcholine receptor M3 (Cavia porcellus, UniProt Q8VH26). The test can be described thus: Compound was evaluated for its antagonist affinity towards Muscarinic acetylcholine receptor M3 of guinea pig. Type of test: functional. Particulars: read-out: pA2 (converted). In outline: as §3
In test [23] the target is 5-hydroxytryptamine receptor 2A (Rattus norvegicus, UniProt P14842). Kind of test: Compound was evaluated for its antagonist affinity towards 5-hydroxytryptamine 2A receptor of rat. Particulars: read-out: pA2 (converted). Type of test: functional. In a few lines:
as §4

Test [24] has as its target 5-hydroxytryptamine receptor 4 (Rattus norvegicus, UniProt Q62758). Kind of test: Compound was evaluated for its antagonist affinity towards 5-hydroxytryptamine 4 receptor of rat. Type of test: functional. The following applies: read-out: pA2 (converted). In a few lines: as §4
Test [25] concerns the target T2, Histamine H1 receptor. The test can be described thus: Compound was evaluated for mepyramine antagonism effects in rat aorta (relaxation) at a mepyramine concentration of 100 nM. Particulars: read-out: pA2 (converted).
The species named for test [26] is Cavia porcellus. The test is described as §5. Particulars: Aorta, read-out: Log EC50 (converted).
The species named for test [27] is Cavia porcellus. Kind of test: Effective concentration for agonism activity in guinea pig ileal whole segment. Particulars: read-out: Log EC50 (converted).
The species entered for test [28] is Cavia porcellus. The description is as §6. The following applies: Aorta, read-out: Log EC50 (converted).
For a further test, the species on record is Rattus norvegicus. The test can be described thus: tissue or blood. Particulars: Aorta, read-out: Log EC50 (converted).
The target in test [29] is 5-hydroxytryptamine receptor 1B (Cavia porcellus). The test can be described thus: Compound was evaluated for its antagonist affinity towards 5-hydroxytryptamine 1B receptor of guinea pig. Particulars: read-out: pA2 (converted).
Test [30] addresses Histamine H1 receptor (Rattus norvegicus) (UniProt P31390). Kind of test: Compound was evaluated for mepyramine antagonism effects in rat aorta (relaxation) at a mepyramine concentration of 100 nM. Particulars: read-out: pA2 (converted).
Target sequence in this assay (P31390 whole entry, looked up): as the sequence (P31390 whole entry) above
In test [31] the target is Histamine H1 receptor (Cavia porcellus) (UniProt P31389). Kind of test: Intrinsic activity of the compounddwas reported in guinea pig ileum whole segment. The test is classed as functional, tissue-based.
The target is the same in test [32]. The test can be described thus: Relative potency in guinea pig ileum whole segment; value ranges from 4 to 15. Type of test: functional, tissue-based.

“And” between values parts separate entries of the source, which are not always exact repeats. Identical values can stand only once. Some results are limits rather than exact numbers.

T2 sequence (P31390 whole entry): as above
Sequence of Histamine H3 receptor (Q9JI35 whole entry): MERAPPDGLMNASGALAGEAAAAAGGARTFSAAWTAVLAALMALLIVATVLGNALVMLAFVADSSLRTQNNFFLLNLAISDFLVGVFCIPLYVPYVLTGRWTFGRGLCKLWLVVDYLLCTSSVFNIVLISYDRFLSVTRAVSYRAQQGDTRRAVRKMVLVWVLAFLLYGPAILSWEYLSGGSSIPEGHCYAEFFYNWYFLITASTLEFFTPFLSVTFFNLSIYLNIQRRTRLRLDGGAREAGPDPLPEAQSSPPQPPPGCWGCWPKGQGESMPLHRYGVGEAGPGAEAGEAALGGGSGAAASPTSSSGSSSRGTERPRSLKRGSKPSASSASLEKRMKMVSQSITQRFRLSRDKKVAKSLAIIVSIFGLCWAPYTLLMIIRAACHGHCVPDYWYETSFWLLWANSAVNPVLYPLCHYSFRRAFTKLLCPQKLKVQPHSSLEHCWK
Sequence of 5-hydroxytryptamine receptor 4 (Q62758 whole entry): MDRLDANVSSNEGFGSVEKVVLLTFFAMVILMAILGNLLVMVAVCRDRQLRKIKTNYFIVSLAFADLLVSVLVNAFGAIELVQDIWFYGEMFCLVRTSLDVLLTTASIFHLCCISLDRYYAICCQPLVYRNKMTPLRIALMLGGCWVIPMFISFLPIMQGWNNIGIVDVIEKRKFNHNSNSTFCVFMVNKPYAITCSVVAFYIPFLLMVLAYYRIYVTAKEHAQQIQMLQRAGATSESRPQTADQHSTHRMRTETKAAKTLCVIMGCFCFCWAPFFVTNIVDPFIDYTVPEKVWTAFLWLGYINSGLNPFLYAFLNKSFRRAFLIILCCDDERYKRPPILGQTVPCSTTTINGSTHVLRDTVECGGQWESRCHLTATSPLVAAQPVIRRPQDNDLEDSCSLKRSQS
Sequence of Beta-1 adrenergic receptor (B0FL73 whole entry): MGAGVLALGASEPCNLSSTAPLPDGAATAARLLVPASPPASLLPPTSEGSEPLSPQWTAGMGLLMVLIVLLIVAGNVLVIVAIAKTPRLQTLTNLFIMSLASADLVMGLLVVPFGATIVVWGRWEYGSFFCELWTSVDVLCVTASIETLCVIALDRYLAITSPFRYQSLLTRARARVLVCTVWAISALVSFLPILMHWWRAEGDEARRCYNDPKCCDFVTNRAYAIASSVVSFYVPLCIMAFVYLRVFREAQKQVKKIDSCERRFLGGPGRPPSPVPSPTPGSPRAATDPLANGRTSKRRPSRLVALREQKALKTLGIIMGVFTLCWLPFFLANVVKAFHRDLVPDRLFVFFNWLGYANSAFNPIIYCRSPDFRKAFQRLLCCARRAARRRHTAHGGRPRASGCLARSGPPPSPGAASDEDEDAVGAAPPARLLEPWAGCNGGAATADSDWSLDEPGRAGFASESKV
Sequence of 5-hydroxytryptamine receptor 2A (P14842 whole entry): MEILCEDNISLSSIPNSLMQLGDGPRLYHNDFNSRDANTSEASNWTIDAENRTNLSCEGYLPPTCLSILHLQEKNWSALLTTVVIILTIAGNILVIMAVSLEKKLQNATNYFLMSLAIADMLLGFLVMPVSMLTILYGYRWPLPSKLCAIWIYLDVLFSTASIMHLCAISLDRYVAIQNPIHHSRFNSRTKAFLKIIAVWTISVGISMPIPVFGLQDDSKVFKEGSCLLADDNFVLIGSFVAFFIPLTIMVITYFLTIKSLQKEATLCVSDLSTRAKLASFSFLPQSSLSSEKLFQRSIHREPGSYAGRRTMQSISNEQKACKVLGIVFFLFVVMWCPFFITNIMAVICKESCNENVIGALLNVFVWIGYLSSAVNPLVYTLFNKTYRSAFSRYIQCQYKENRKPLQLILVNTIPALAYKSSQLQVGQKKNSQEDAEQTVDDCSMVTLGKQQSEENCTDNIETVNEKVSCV
Sequence of Muscarinic acetylcholine receptor M3 (Q8VH26 whole entry): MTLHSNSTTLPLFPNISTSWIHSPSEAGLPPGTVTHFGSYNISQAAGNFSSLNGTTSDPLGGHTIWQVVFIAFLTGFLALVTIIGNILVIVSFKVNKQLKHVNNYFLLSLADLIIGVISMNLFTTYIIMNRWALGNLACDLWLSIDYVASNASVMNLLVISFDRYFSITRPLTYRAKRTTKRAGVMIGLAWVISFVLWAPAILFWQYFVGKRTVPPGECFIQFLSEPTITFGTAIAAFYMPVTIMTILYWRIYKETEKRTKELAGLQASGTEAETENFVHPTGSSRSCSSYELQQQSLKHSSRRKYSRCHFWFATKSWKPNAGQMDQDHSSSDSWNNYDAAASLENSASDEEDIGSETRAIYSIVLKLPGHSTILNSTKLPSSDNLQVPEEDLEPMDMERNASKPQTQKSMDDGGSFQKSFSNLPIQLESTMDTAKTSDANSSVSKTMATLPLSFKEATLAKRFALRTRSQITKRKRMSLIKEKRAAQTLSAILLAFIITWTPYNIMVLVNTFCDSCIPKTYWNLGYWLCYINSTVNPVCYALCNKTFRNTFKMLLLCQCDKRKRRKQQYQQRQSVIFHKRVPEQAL

In the case of `NCCc1c[nH]c(CCCC(c2ccccc2)c2ccccc2)n1`, in [1], the pKp came to 5.94. Further, the Emax in [2] worked out at 0; in test [3], 0; in test [4], 2; in test [6] it was 0. Further, the pA2 in test [5] amounted to 5.8; in test [7] it was 5.72; in [8], 5.92.

Turning to `CNCCc1c[nH]c(CCC(c2ccccc2)c2ccccc2)n1`, the pA2 in test [9] is given as below 5.8. Besides, the Concentration in the test filed under Cavia porcellus [10] was 0.1 µM; in test [11], 0.003 µM and 0.005 µM. This molecule gave an Emax in test [12] of 55. Also, the pKp in test [13] is 6.45.

As to `CNCCc1cnc(CCC(c2ccccc2)c2ccccc2)[nH]1`, the Kb in test [14] was 5.75 µM; in test [15] it was 14.5 µM; at Histamine H3 receptor, above 1580 nM; on Histamine H1 receptor [17] it was 1.78 nM; on Histamine H1 receptor [18] it was 0.741 nM and 1.35 nM; on Histamine H2 receptor it was 12.6 µM. Further, the Kb is 3550 nM in test [22], 4.07 µM in test [23], above 1580 nM in test [24] and 9.55 nM on Histamine H1 receptor [25]. Moreover, the EC50 was 158 nM at Histamine H1 receptor [16], 77.6 nM at Histamine H1 receptor [19], 490 nM on Histamine H1 receptor [20] and 57.5 nM at Histamine H1 receptor [21].

For `NCCc1c[nH]cn1` [HISTAMINE], the EC50 in the test listed under Cavia porcellus [26] was 316 nM; in the test listed under Cavia porcellus [27], 200 nM; in the test listed under Cavia porcellus [28] it was 2240 nM; in the test filed under Rattus norvegicus, 4.47 µM.

For `CN(C)CCc1c[nH]c(CCC(c2ccccc2)c2ccccc2)n1`, the pA2 in test [9] is below 5.8. Further, the Kb in [14] is 7.76 µM; in test [15] it was 26.3 µM; on Histamine H3 receptor it was above 1580 nM; at Histamine H1 receptor [17], 2.51 nM; on Histamine H1 receptor [18], 0.776 nM and 1.38 nM; at Histamine H2 receptor, 26.3 µM. In addition, the Kb in [22] was 1150 nM; in test [23], 3.72 µM; in test [24] it was above 1580 nM; in test [29], above 31.6 µM; in [30], 10.5 nM. Moreover, the Emax in test [12] was 51 and 55. For the same molecule, the EC50 at Histamine H1 receptor [16] is 170 nM; at Histamine H1 receptor [19] it was 120 nM; at Histamine H1 receptor [20], 832 nM; at Histamine H1 receptor [21], 83.2 nM. The molecule also returned a pKp in test [13] of 6.4.

`NCCc1c[nH]c(C(c2ccccc2)c2ccccc2)n1` returned a pKp in test [1] of 5.37. Further, the Emax in test [31] is 28. The same molecule displayed a Relative potency in [32] of 8. Moreover, the EC50 on Histamine H1 receptor [21] was 2570 nM.

In general, pA2 refers to the negative logarithm of the molar antagonist concentration that doubles the agonist concentration needed for the same response. By EC50 is commonly meant the concentration needed to bring the measured effect to its halfway point.
